Experimental data as given in ChEMBL document CHEMBL1128260, “3-deaza- and 7-deaza-5'-noraristeromycin and their antiviral properties” (1995).
Values after ≈ are worked out from the molar mass of the structure shown.

Legend:
Type in all cases: functional
[1] = test system: HEL; assay: The minimum inhibitory concentration required to reduce CMV(Davis) virus induced cytopathicity by 50% was measured on HEL cells; conditions: Homo sapiens
Outline: (§1)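 Confluent cell monolayers in microtiter trays were inoculated with 100 CCID50 of virus and allowed 1 h adsorption, then residual virus was removed. Cultures were incubated with varying compound concentrations (400, 200, 100, ... µg/mL). Cytopathicity was scored once it was complete in the untreated infected controls. The value is the concentration reducing virus-induced cytopathicity by 50%.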

[2] = test system: MDCK; assay: The minimum inhibitory concentration required to reduce Influenza A virus induced cytopathicity by 50% was measured on MDCK cells; conditions: Canis lupus familiaris; outline: as §1
[3] = test system: Vero; assay: The minimum inhibitory concentration required to reduce Reo-1 virus (ATCC VR-230) induced cytopathicity by 50% was measured in Vero cells; conditions: Chlorocebus sabaeus; outline: as §1
[4] = test system: HeLa; assay: Tested for concentration required to cause a microscopically detectable alteration of HeLa cell morphology; conditions: Homo sapiens; read-out: MIC50
Outline: (§2)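 Confluent E6SM, HeLa, Vero or MDCK cell cultures exposed to varying test-compound concentrations and examined microscopically. The value is the concentration causing a microscopically detectable alteration of normal cell morphology.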

[5] = test system: E6SM; assay: The minimum inhibitory concentration required to reduce Vesicular Stomatitis Virus induced cytopathicity by 50% in E6SM cells; conditions: Homo sapiens; outline: as §1
[6] = test system: E6SM; assay: Tested for concentration required to cause a microscopically detectable alteration of E6SM cell morphology; conditions: Homo sapiens; read-out: MIC50; outline: as §2
[7] = test system: E6SM; assay: The minimum inhibitory concentration required to reduce HSV-2(G) virus induced cytopathicity by 50% was measured on E6SM cells; conditions: Homo sapiens; outline: as §1
[8] = test system: MDCK; assay: Tested for the concentration required to cause a microscopically detectable alteration of MCDK cell morphology; conditions: Canis lupus familiaris; read-out: MIC50; outline: as §2
[9] = test system: Vero; assay: The minimum inhibitory concentration required to reduce Sindbis virus ([…]) induced cytopathicity by 50% in Vero cells; conditions: Chlorocebus sabaeus; outline: as §1
[10] = test system: Vero; assay: Tested for concentration required to cause a microscopically detectable alteration of Vero cell morphology; conditions: Chlorocebus sabaeus; read-out: MIC50; outline: as §2
[11] = test system: E6SM; assay: The minimum inhibitory concentration required to reduce Vaccinia virus induced cytopathicity by 50% in E6SM cells; conditions: Homo sapiens; outline: as §1
[12] = test system: HEL; assay: The minimum inhibitory concentration required to reduce VZV(YS) virus induced cytopathicity by 50% was measured on HEL cells; conditions: Homo sapiens; outline: as §1
[13] = test system: E6SM; assay: The minimum inhibitory concentration required to reduce TK HSV-1 (B2006) virus induced cytopathicity by 50% in E6SM cells; conditions: Homo sapiens; outline: as §1
[14] = test system: HeLa; assay: The minimum inhibitory concentration required to reduce Polio-1 virus induced cytopathicity by 50% in HeLa cells; conditions: Homo sapiens; outline: as §1
[15] = test system: E6SM; assay: The minimum inhibitory concentration required to reduce TK-HSV-1(VMW 1837) virus induced cytopathicity by 50% in E6SM cells; conditions: Homo sapiens; outline: as §1
[16] = test system: Vero; assay: The minimum inhibitory concentration required to reduce Arenavirus (Junin) induced cytopathicity by 50% was measured on Vero cells; conditions: Chlorocebus sabaeus; outline: as §1
[17] = test system: HEL; assay: The minimum inhibitory concentration required to reduce VZV(Oka) virus induced cytopathicity by 50% was measured on HEL cells; conditions: Homo sapiens; outline: as §1
[18] = test system: MDCK; assay: The minimum inhibitory concentration required to reduce Influenza B virus induced cytopathicity by 50% was measured on MDCK cells; conditions: Canis lupus familiaris; outline: as §1
[19] = test system: Respiratory syncytial virus; assay: The minimum inhibitory concentration required to reduce RSV(Long) virus induced cytopathicity by 50% in HeLa cells; conditions: human respiratory syncytial virus; outline: as §1
[20] = test system: HEL; assay: The minimum inhibitory concentration required to reduce CMV(AD-169) virus induced cytopathicity by 50% was measured on HEL cells; conditions: Homo sapiens; outline: as §1
[21] = test system: Vero; assay: The minimum inhibitory concentration required to reduce Arenavirus (Tacaribe) induced cytopathicity by 50% was measured on Vero cells; conditions: Chlorocebus sabaeus; outline: as §1
[22] = test system: HEL; assay: The minimum inhibitory concentration required to reduce TK-VZV(YS-R) virus induced cytopathicity by 50% was measured on HEL cells; conditions: Homo sapiens; outline: as §1
[23] = test system: Vero; assay: The minimum inhibitory concentration required to reduce Parainfluenza virus type 3(ATCC VR-93) induced cytopathicity by 50% in Vero cells; conditions: Chlorocebus sabaeus; outline: as §1
[24] = test system: CCRF-CEM; assay: The minimum inhibitory concentration required to reduce HIV-2(ROD) virus induced cytopathicity by 50% was measured on CEM cells; conditions: Homo sapiens
Outline: (§3)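 CEM cells at 250,000-300,000 cells/mL were infected with HIV-1 (IIIB) or HIV-2 (ROD) at 100 CCID50/mL. The infected suspension was added to serial compound dilutions and incubated 4 days at 37 °C. Cultures were then examined for syncytium (giant cell) formation, and the 50% inhibitory concentration was recorded.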

[25] = test system: CCRF-CEM; assay: The minimum inhibitory concentration required to reduce HIV-1(IIIB) virus induced cytopathicity by 50% was measured on CEM cells; conditions: Homo sapiens; outline: as §3
[26] = test system: CCRF-CEM; assay: Tested for concentration required to cause a microscopically detectable alteration of CEM cell morphology; conditions: Homo sapiens
[27] = test system: Vero; assay: The minimum inhibitory concentration required to reduce forest virus (ATCC VR-67) induced cytopathicity by 50% in Vero cells; conditions: Chlorocebus sabaeus; outline: as §1
[28] = test system: HeLa; assay: The minimum inhibitory concentration required to reduce Coxsackie B4 virus induced cytopathicity by 50% in HeLa cells.; conditions: Homo sapiens; outline: as §1
[29] = test system: HEL; assay: The minimum inhibitory concentration required to reduce TK-VZV(07-1) virus induced cytopathicity by 50% was measured on HEL cells; conditions: Homo sapiens; outline: as §1
[30] = test system: HeLa; assay: The minimum inhibitory concentration required to reduce Vesicular Stomatitis Virus induced cytopathicity by 50% in HeLa cells; conditions: Homo sapiens; outline: as §1
[31] = test system: E6SM; assay: The minimum inhibitory concentration required to reduce HSV-1(KOS) virus induced cytopathicity by 50% was measured on E6SM cells; conditions: Homo sapiens; outline: as §1
[32] = test system: HEL; assay: Tested for the concentration required to cause a microscopically detectable alteration of HEL cell morphology; conditions: Homo sapiens; read-out: MIC50

Structure (SMILES) | MIC50 [1] [µg/mL] | MIC50 [2] [µg/mL] | MIC50 [3] [µg/mL] | Minimum cytotoxic concentration [4] [µg/mL] | MIC50 [5] [µg/mL] | minimum cytotoxic concentration (microscopic alteration of cell morphology) [6] [µg/mL] | MIC50 [7] [µg/mL] | Minimum cytotoxic concentration [8] [µg/mL] | MIC50 [9] [µg/mL] | Minimum cytotoxic concentration [10] [µg/mL] | MIC50 [11] [µg/mL] | MIC50 [12] [µg/mL] | MIC50 [14] [µg/mL] | MIC50 [16] [µg/mL] | MIC50 [17] [µg/mL] | MIC50 [18] [µg/mL] | MIC50 [19] [µg/mL] | MIC50 [20] [µg/mL] | MIC50 [21] [µg/mL] | MIC50 [23] [µg/mL] | further results
Nc1ncnc2c1ccn2[C@H]1C[C@@H](O)[C@H](O)[C@@H]1O | > 40 | > 200 | > 200 | > 400 | 70 (≈ 280 µM) | > 400 | > 400 | > 200 | > 200 | > 400 | 150 (≈ 599 µM) | > 40 | > 400 | > 20 | > 40 | > 200 | 100 (≈ 400 µM) | > 40 | > 20 | 100 (≈ 400 µM) | MIC50 [13]: 300 µg/mL (≈ 1200 µM); MIC50 [15]: 300 µg/mL (≈ 1200 µM); MIC50 [22]: > 40 µg/mL; MIC50 [24]: > 500 µg/mL; MIC50 [25]: > 500 µg/mL; MIC50 [26]: > 500 µg/mL; MIC50 [27]: > 200 µg/mL; MIC50 [28]: > 400 µg/mL; MIC50 [29]: > 40 µg/mL; MIC50 [30]: 300 µg/mL (≈ 1200 µM); MIC50 [31]: 300 µg/mL (≈ 1200 µM); Minimum cytotoxic concentration (MCC) [32]: > 200 µg/mL
Nc1nccc2c1ncn2C1CC(O)C(O)C1O (single isomer, unassigned; (-)) | > 40 | 150 (≈ 599 µM) | 7 (≈ 28 µM) | > 400 | 0.7 (≈ 2.8 µM) | > 400 | > 400 | > 200 | > 200 | > 200 | 0.4 (≈ 1.6 µM) | > 40 | > 400 | > 40 | > 40 | > 200 | > 150 | > 40 | > 40 | 1 (≈ 4 µM) | MIC50 [13]: 300 µg/mL (≈ 1200 µM); MIC50 [15]: 300 µg/mL (≈ 1200 µM); MIC50 [22]: > 40 µg/mL; MIC50 [24]: > 20 µg/mL; MIC50 [25]: > 20 µg/mL; MIC50 [26]: 27 µg/mL (≈ 108 µM); MIC50 [27]: > 200 µg/mL; MIC50 [28]: > 400 µg/mL; MIC50 [29]: > 30 µg/mL; MIC50 [30]: 2 µg/mL (≈ 7.99 µM); MIC50 [31]: > 400 µg/mL; Minimum cytotoxic concentration (MCC) [32]: > 200 µg/mL
Nc1ncnc2c1ncn2[C@@H]1C=C(CO)[C@@H](O)[C@H]1O [NEOPLANOCIN A] | 0.4 (≈ 1.52 µM) | 0.3 (≈ 1.14 µM) | 0.7 (≈ 2.66 µM) | 1 | 2 (≈ 7.6 µM) | 100 | > 100 | 4 | 2 (≈ 7.6 µM) | 40 | 0.2 (≈ 0.76 µM) | 5 (≈ 19 µM) | > 40 | 1 (≈ 3.8 µM) | 4 (≈ 15.2 µM) | > 4 | > 1.2 | 0.6 (≈ 2.28 µM) | 1 (≈ 3.8 µM) | 0.2 (≈ 0.76 µM) | MIC50 [13]: 20 µg/mL (≈ 76 µM); MIC50 [15]: 70 µg/mL (≈ 266 µM); MIC50 [22]: 3 µg/mL (≈ 11.4 µM); MIC50 [27]: 7 µg/mL (≈ 26.6 µM); MIC50 [28]: > 40 µg/mL; MIC50 [29]: 4 µg/mL (≈ 15.2 µM); MIC50 [30]: 2 µg/mL (≈ 7.6 µM); MIC50 [31]: 70 µg/mL (≈ 266 µM); Minimum cytotoxic concentration (MCC) [32]: 20 µg/mL
Nc1ncnc2c1ncn2[C@@H]1C[C@H](O)[C@@H](O)[C@H]1O [NORARISTEROMYCIN] | 0.03 (≈ 0.119 µM) | > 100 | 0.7 (≈ 2.79 µM) | > 400 | 0.1 (≈ 0.398 µM) | > 400 | > 400 | > 400 | > 400 | > 400 | 0.04 (≈ 0.159 µM) | > 50 | > 400 | 6 (≈ 23.9 µM) | > 50 | > 100 | > 200 | 0.01 (≈ 0.0398 µM) | 8 (≈ 31.8 µM) | 0.07 (≈ 0.279 µM) | MIC50 [24]: > 0.16 µg/mL; MIC50 [25]: > 0.16 µg/mL; MIC50 [26]: 0.4 µg/mL (≈ 1.59 µM); MIC50 [27]: > 400 µg/mL; MIC50 [28]: > 400 µg/mL; MIC50 [30]: 0.2 µg/mL (≈ 0.796 µM); MIC50 [31]: > 400 µg/mL; Minimum cytotoxic concentration (MCC) [32]: 50 µg/mL
